Data reported in ChEMBL document CHEMBL4138208, “Targeting tubulin polymerization by novel 7-aryl-pyrroloquinolinones: Synthesis, biological activity and SARs” (Eur J Med Chem, 2018).
Activity calls are given as the source filed them. No cut-off for these calls is given here.

Legend:
Jurkat = test: Growth inhibition of human Jurkat cells after 72 hrs by MTT assay; type: functional
Kasumi 1 = test: Growth inhibition of human Kasumi-1 cells after 72 hrs by MTT assay; type: functional; conditions: Kasumi 1, 72 h
MDA-MB-231 = test: Growth inhibition of human MDA-MB-231 cells after 72 hrs by MTT assay; type: functional; conditions: MDA-MB-231, 72 h
RS4-11 = test: Growth inhibition of human RS4:11 cells after 72 hrs by MTT assay; type: functional; conditions: RS4-11, 72 h
HT-29 = test: Growth inhibition of human HT-29 cells after 72 hrs by MTT assay; type: functional; conditions: HT-29, 72 h
HeLa [1] = test: Growth inhibition of human HeLa cells after 72 hrs by MTT assay; type: functional
A549 = test: Growth inhibition of human A549 cells after 72 hrs by MTT assay; type: functional; conditions: A549, 72 h
CCRF-CEM [2] = test: Cytotoxicity against human CEM cells after 72 hrs by MTT assay; type: functional, cell-based
In short: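 Cells seeded at 8 × 10^3 per well and preincubated 18 h at 37 °C, 5% CO2. Leukemia lines were in RPMI-1640 and adherent lines in DMEM, each with 10% FBS plus penicillin/streptomycin. Medium replaced with compound at varying concentrations, in triplicate, for 72 h.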

CCRF-CEM [3] = test: Cytotoxicity against human multidrug-resistant CEM/VBL100 cells after 72 hrs by MTT assay; type: functional, cell-based
In short: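 CEMVbl-100 (vinblastine-selected, P-gp-overexpressing) cells maintained in RPMI-1640 containing 100 ng/mL vinblastine. Seeded at 8 × 10^3 per well, preincubated 18 h, then exposed in triplicate to varying concentrations for 72 h. Viability read by MTT. IC50 taken as mean ± SEM of three separate experiments.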

Bos taurus = organism: Bos taurus; test: Inhibition of [3H]colchicine binding to bovine brain tubulin at 1 to 5 uM by DEAE-cellulose filter method relative to control
HeLa [4] = test: Induction of apoptosis in human HeLa cells at 0.1 uM after 24 to 48 hrs by propidium iodide/annexin V/FITC staining-based flow cytometric analysis; type: functional, cell-based
In short: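 A549 or HeLa cells treated for 24 or 48 h. Cells harvested, double-stained with annexin-V-FITC and propidium iodide, and analysed by flow cytometry for phosphatidylserine exposure. Mean ± SEM of three independent experiments.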

HeLa [5] = test: Cell cycle arrest in human HeLa cells assessed as accumulation at G2/M phase after 24 hrs by propidium iodide staining-based flow cytometric analysis; type: functional
In short: (§1)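 HeLa cells (5 × 10^5) exposed to graded compound concentrations for 24 h, fixed in ice-cold 70% ethanol, then lysed in buffer with RNase A and 0.1% Triton X-100. DNA stained with propidium iodide and phase distribution read by flow cytometry. Mean of two independent experiments ± SEM.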

HeLa [6] = test: Cell cycle arrest in human HeLa cells assessed as accumulation at G1 phase after 24 hrs by propidium iodide staining-based flow cytometric analysis; type: functional; in short: as §1
HeLa [7] = test: Cell cycle arrest in human HeLa cells assessed as accumulation at S phase after 24 hrs by propidium iodide staining-based flow cytometric analysis; type: functional; in short: as §1
HeLa [8] = test: Cell cycle arrest in human HeLa cells assessed as decrease in phosphatase cdc25c expression at 0.1 to 1 uM after 24 to 48 hrs by Western blot analysis; type: functional, cell-based
In short: (§2)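 HeLa cells treated for the stated times (24 or 48 h), washed in cold PBS and lysed on ice for 30 min. Lysate cleared at 15000 × g, 4 °C. 10 µg protein run on SDS-PAGE and blotted to PVDF, blocked in 5% BSA. Primary antibodies 2 h at room temperature, then peroxidase secondary 60 min, ECL detection. Membranes stripped and reprobed for γ-tubulin as loading control.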

HeLa [9] = test: Induction of apoptosis in human HeLa cells assessed as decrease in Mcl-1 levels at 0.1 to 1 uM after 24 hrs by Western blot analysis; type: functional, cell-based; in short: as §2
HeLa [10] = test: Induction of mitochondrial membrane depolarization in human HeLa cells at 0.1 to 1 uM by JC-1 staining based flow cytometric analysis; type: functional, cell-based; conditions: TDE = time-dependent effect
In short: (§3)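 HeLa cells exposed for 6, 12, 24 or 48 h. Stained either with JC-1 to read mitochondrial membrane potential or with H2-DCFDA to read ROS, then analysed by flow cytometry. Mean ± SEM of three independent experiments.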

[11] = target: T1, M-phase inducer phosphatase 3 (Homo sapiens) (UniProt P30307); test: Inhibition of cdc25c phosphorylation in human HeLa cells at 0.1 to 1 uM after 24 to 48 hrs by Western blot analysis; type: cell-based; in short: as §2
T1 sequence (whole entry): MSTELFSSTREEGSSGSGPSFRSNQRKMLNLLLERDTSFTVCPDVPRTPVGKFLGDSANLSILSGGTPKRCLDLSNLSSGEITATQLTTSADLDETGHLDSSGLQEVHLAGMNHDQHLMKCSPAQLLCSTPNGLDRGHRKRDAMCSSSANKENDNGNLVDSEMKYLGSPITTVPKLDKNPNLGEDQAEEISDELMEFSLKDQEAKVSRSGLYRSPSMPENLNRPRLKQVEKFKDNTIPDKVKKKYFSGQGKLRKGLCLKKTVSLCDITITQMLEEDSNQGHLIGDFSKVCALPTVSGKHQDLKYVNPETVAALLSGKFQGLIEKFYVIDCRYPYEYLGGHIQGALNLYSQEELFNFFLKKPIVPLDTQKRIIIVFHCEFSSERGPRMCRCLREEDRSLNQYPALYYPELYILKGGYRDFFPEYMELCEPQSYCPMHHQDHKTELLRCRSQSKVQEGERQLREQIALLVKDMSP

HeLa [12] = test: Induction of apoptosis in human HeLa cells assessed as decrease in Bcl-2 levels at 0.1 to 1 uM after 24 hrs by Western blot analysis; type: functional, cell-based; in short: as §2
[13] = target: Cyclin-dependent kinase 1 (Homo sapiens) (UniProt P06493); test: Inhibition of cdc2 phosphorylation at Y15 in human HeLa cells at 0.1 to 1 uM after 24 to 48 hrs by Western blot analysis; type: cell-based; in short: as §2
Chain of Cyclin-dependent kinase 1 (Homo sapiens) (P06493 whole entry, looked up): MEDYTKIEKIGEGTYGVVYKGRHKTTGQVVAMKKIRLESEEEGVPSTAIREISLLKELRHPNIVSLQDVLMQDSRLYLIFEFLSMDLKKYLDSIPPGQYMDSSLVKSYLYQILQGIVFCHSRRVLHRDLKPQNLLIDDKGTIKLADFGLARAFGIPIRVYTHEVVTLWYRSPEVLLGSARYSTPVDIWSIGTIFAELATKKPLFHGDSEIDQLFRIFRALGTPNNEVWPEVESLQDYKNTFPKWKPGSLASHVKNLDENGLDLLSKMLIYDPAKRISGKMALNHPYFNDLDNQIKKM

HeLa [14] = test: Induction of ROS production in human HeLa cells at 0.1 to 1 uM after 12 to 24 hrs by H2DCFDA staining based flow cytometric analysis; type: functional, cell-based; in short: as §3

| Structure (SMILES) | GI50 (Jurkat) [nM] | GI50 (Kasumi 1) [nM] | GI50 (MDA-MB-231) [nM] | GI50 (RS4-11) [nM] | GI50 (HT-29) [nM] | GI50 (HeLa [1]) [nM] | GI50 (A549) [nM] | further results |
| --- | --- | --- | --- | --- | --- | --- | --- | --- |
| CCCCCCCCCCCCCCCCCCn1ccc2c3c(=O)cc(-c4ccccc4)[nH]c3ccc21 | > 10000 | > 10000 | 5360 | > 10000 | > 10000 | 8350 | 820 |  |
| CC[C@]1(O)C[C@@H]2CN(CCc3c([nH]c4ccccc34)[C@@](C(=O)OC)(c3cc4c(cc3OC)N(C)[C@H]3[C@@](O)(C(=O)OC)[C@H](OC(C)=O)[C@]5(CC)C=CCN6CC[C@]43[C@@H]65)C2)C1 [VINBLASTINE] |  |  |  |  |  |  |  | IC50 (CCRF-CEM [2]): 1.5 nM; IC50 (CCRF-CEM [3]): 285 nM |
| CCn1ccc2cc3c(=O)cc(-c4ccccc4)[nH]c3cc21 | 27 | 30 | 641 | 13 | 16 | 49 | 7.1 | inhibition (Bos taurus): 24% |
| O=C1C=C(c2ccccc2)Nc2cccc3ccn1c23 | > 10000 | > 10000 | > 10000 | > 10000 | > 10000 | > 10000 | > 10000 |  |
| CCn1ccc2ccc3c(=O)cc(-c4ccccc4)[nH]c3c21 | > 10000 | > 10000 | > 10000 | > 10000 | > 10000 | 5920 | 9590 |  |
| COc1ccc(/C=C\c2cc(OC)c(OC)c(OC)c2)cc1O |  |  |  |  |  |  |  | Activity (HeLa [4]): Active |
| CCn1ccc2c3c(=O)cc(-c4ccc5c(c4)CCCC5)[nH]c3ccc21 |  |  |  |  |  |  |  | Activity (HeLa [5]): Active; Activity (HeLa [6]): Active; Activity (HeLa [7]): Active |
| CCCCCCCCCCCCCCCCCCn1ccc2c3c(=O)cc(C)[nH]c3ccc21 | > 10000 | > 10000 | > 10000 | > 10000 | > 10000 | 2380 | 3400 |  |
| CCn1ccc2c3c(=O)cc(-c4ccc5ccccc5c4)[nH]c3ccc21 | 32 | 396 | 465 | 22 | 376 | 714 | 744 |  |
| CCn1ccc2ccc3[nH]c(-c4ccccc4)cc(=O)c3c21 | 27 | 30 | 641 | 13 | 16 | 49 | 7.1 | inhibition (Bos taurus): 24% |
| CCn1ccc2c3c(=O)cc(-c4cccc5ccccc45)[nH]c3ccc21 |  |  |  |  |  |  |  | IC50 (CCRF-CEM [2]): 29.8 nM; Activity (HeLa [5]): Active; IC50 (CCRF-CEM [3]): 2.3 nM; Activity (HeLa [6]): Active; Activity (HeLa [7]): Active |
| CCn1ccc2c3c(=O)cc(-c4ccc5c(c4)OCO5)[nH]c3ccc21 |  |  |  |  |  |  |  | IC50 (CCRF-CEM [2]): 27.8 nM; Activity (HeLa [8]): Active; Activity (HeLa [9]): Active; Activity (HeLa [10]): Tde; inhibition [11]: Active; Activity (HeLa [5]): Active; Activity (HeLa [12]): Active; IC50 (CCRF-CEM [3]): 3.7 nM; inhibition [13]: Active; Activity (HeLa [6]): Active; Activity (HeLa [7]): Active; Activity (HeLa [14]): Active |
